For test [1], the system named is HeLa. Description: Induction of apoptosis in human HeLa cells assessed as late apoptotic cells at 1 uM after 12 hrs by Annexin V-FITC/propidium iodide staining-based flow cytometric analysis (reference value: 2.32%). It counts as functional. (A flow cytometer gives signals particle by particle.)
Test [2] has as its system HeLa. Description: Disruption of spindle formation in human HeLa cells assessed as shrinkage of microtubule spindles at 1 uM after 24 hrs by DAPI staining based immunofluorescence microscopic analysis. It counts as functional, cell-based. In outline:
(§1)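 HeLa cells on coverslips treated 24 h (0.1 or 1 μM; DMSO control); fixed in 4% paraformaldehyde, permeabilised in 0.1% Triton X-100 with 2% BSA, anti-α-tubulin overnight at 4 °C, FITC secondary 2 h room temperature, DAPI for DNA; confocal imaging.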

The next test has as its system A549. Description: Antiproliferative activity against human A549 cells after 48 hrs by MTT assay. It counts as functional. The following applies: A549, 48 h. In outline: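 MTT assay: cells attached 4–6 h at 37 °C, 5% CO2, then exposed 48 h to graded concentrations from DMSO stocks; 5 mg/mL MTT added for 4 h, formazan dissolved in DMSO, absorbance at 490 nm. GI50 from log plot of percent of control versus concentration; mean of three independent experiments.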
(Tetrazolium assays rely on reduction of a dye to a coloured formazan, in cell work by metabolically active cells.)

A further test addresses Aurora kinase B (Homo sapiens, UniProt Q96GD4). As to the kind of experiment: Inhibition of Aurora B phosphorylation at Thr232 residue in human HeLa cells at <10 nM after 12 hrs by ELISA. It counts as cell-based. In outline: (§2)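 HeLa cells grown 12 h in 6-well dishes with compound diluted from DMSO at several concentrations; whole-cell lysate captured on anti-Aurora A or B antibody-coated wells, HRP-labelled detection, TMB substrate, stopped with sulphuric acid, absorbance at 450 nm.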
In general terms: An ELISA detects its analyte on a solid surface through an enzyme-linked reagent.

For test [3], the system named is HeLa. As to the kind of experiment: Induction of apoptosis in human HeLa cells assessed as necrotic cells at 0.1 uM after 12 hrs by Annexin V-FITC/propidium iodide staining-based flow cytometric analysis (reference value: 5.92%). Format: functional.
Test [4] concerns HeLa. Description: Cell cycle arrest in human HeLa cells assessed as accumulation at S phase at 5 uM after 12 hrs by propidium iodide staining-based flow cytometric analysis (reference value: 5.74%). It counts as functional. In outline: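 HeLa cells exposed 12 h to 1 or 5 μM compound diluted from DMSO (DMSO control), fixed, stained with propidium iodide; DNA content measured by flow cytometry and G1, S, G2/M fractions calculated from the DNA histogram.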

Test [5] relates to HeLa. As to the kind of experiment: Induction of apoptosis in human HeLa cells assessed as necrotic cells at 1 uM after 12 hrs by Annexin V-FITC/propidium iodide staining-based flow cytometric analysis (reference value: 5.92%). Format: functional.
The test system of test [6] is HeLa. As to the kind of experiment: Induction of apoptosis in human HeLa cells assessed as early apoptotic cells at 5 uM after 12 hrs by Annexin V-FITC/propidium iodide staining-based flow cytometric analysis (reference value: 0.75%). It counts as functional.
Test [7] relates to HeLa. As to the kind of experiment: Induction of apoptosis in human HeLa cells assessed as early apoptotic cells at 0.1 uM after 12 hrs by Annexin V-FITC/propidium iodide staining-based flow cytometric analysis (reference value: 0.75%). Format: functional.
Test [8] concerns the target T1, Aurora kinase A (Homo sapiens) (UniProt O14965).
T1 sequence (whole entry): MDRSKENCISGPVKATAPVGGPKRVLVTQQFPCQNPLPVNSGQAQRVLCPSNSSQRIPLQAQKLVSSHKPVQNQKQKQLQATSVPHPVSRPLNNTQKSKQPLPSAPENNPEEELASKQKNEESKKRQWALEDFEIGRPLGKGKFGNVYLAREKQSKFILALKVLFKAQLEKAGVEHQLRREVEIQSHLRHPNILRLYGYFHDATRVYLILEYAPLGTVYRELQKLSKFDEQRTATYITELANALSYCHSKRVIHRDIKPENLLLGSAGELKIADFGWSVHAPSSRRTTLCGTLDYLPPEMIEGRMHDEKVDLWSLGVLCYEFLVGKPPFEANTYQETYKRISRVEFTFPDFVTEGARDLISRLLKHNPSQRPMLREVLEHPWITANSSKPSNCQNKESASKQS
As to the kind of experiment: Inhibition of Aurora A phosphorylation at Thr288 residue in human HeLa cells at <10 nM after 12 hrs by ELISA. Format: cell-based. In outline:
as §2

Test [9] deals with HeLa. As to the kind of experiment: Induction of apoptosis in human HeLa cells assessed as upregulation of Bad protein expression up to 5 uM after 12 hrs by Western blot analysis. Format: functional, cell-based. In outline:
(§3)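 HeLa cells treated 12 h (0.1, 1, 5 μM for apoptosis proteins); lysed in Tris pH 7.5/NP-40/SDS buffer with protease inhibitors, equal protein on 10% SDS-PAGE, PVDF, 5% BSA block, primary antibodies overnight at 4 °C, β-actin loading control; mean ± SD.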

The species entered for the next test is Homo sapiens. Description: Selectivity ratio of IC50 for Aurora B in human HeLa cells to IC50 for Aurora A in human HeLa cells. It counts as cell-based.
Test [10] concerns HeLa. Description: Induction of apoptosis in human HeLa cells assessed as upregulation of caspase-3 protein expression up to 5 uM after 12 hrs by Western blot analysis. It counts as functional, cell-based. In outline:
as §3

The subject of test [11] is HeLa. Description: Disruption of spindle formation in human HeLa cells assessed as formation of abnormal mitotic spindles at 0.1 to 1 uM after 24 hrs by DAPI staining based immunofluorescence microscopic analysis. It counts as functional, cell-based. In outline: as §1

The source made the active and inactive calls. No cut-off for these calls is given here.

As a reminder, the GI50 is the concentration giving 50% growth inhibition. Read a high GI50 as lower sensitivity of the cells.

Aurora kinase B, sequence (Q96GD4 whole entry): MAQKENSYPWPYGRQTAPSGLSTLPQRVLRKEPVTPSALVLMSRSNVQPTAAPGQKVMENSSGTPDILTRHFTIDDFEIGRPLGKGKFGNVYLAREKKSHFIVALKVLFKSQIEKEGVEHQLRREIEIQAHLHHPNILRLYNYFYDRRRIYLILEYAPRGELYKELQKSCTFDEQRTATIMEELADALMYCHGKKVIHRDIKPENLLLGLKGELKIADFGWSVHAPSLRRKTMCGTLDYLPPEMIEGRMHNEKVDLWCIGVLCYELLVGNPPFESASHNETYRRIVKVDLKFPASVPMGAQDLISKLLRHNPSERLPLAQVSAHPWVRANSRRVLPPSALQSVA

Take `CC1(C)CC(NC(=O)c2ccc(Nc3ncc(F)c(Nc4ccc(C(=O)Nc5ccccc5Cl)cc4)n3)cc2)CC(C)(C)N1[O]`: the Activity came to 8.06% in the test with HeLa [1]; 5.63% with HeLa [3]; 0% with HeLa [4]; 9.93% with HeLa [5]; 4.85% in the test on HeLa [6]; 1.12% in the test on HeLa [7]. Besides, the result with HeLa [2], in the test on HeLa [9], in the test on HeLa [10] and with HeLa [11] was Active. In the test with A549, growth was halved (GI50) at 1.1 µM. In addition, the inhibition entry (at Aurora kinase B; in test [8]) was “inactive” throughout. Moreover, the Ratio IC50 in the test filed under Homo sapiens worked out at 67.

The values are drawn from ChEMBL document CHEMBL4308900, “Synthesis and identification of 2,4-bisanilinopyrimidines bearing 2,2,6,6-tetramethylpiperidine-N-oxyl as potential Aurora A inhibitors” (Bioorg Med Chem, 2019).
